Assay results from different studies.
Protocols differ between the studies behind these lines. pIC50: −log10 of the molar value.

Compound | cell line | assay | setting | pIC50
CC1=C(O)C(=O)C=C2C1=CC=C1[C@@]2(C)CC[C@@]2(C)[C@@H]3C[C@](C)(C(=O)OCCCCCO)CC[C@]3(C)CC[C@]12C | AGS | cell growth or viability, MTT | 48 h | 6.37
COc1c(C)c(OS(=O)(=O)c2ccc3ccccc3c2)c(C)c(OS(=O)(=O)c2ccc3ccccc3c2)c1C(=O)/C=C/c1ccccc1 | KKU-M213 | cell growth or viability, SRB | 72 h | < 4.30
Cn1nnc2c(C(=O)N3CCCC3)ncn2c1=O | U-87 MG | cell growth or viability, resazurin | 7 days | 4.77
CC1=C(O)C(=O)C=C2C1=CC=C1[C@@]2(C)CC[C@@]2(C)[C@@H]3C[C@](C)(C(=O)OCCCCCCO)CC[C@]3(C)CC[C@]12C | AGS | cell growth or viability, MTT | 48 h | 6.44
CCCCCCCCCCCC(=O)Oc1c(C)c(O)c(C(=O)/C=C/c2ccccc2)c(OC)c1C | KKU-M213 | cell growth or viability, SRB | 72 h | < 4.30
C=CC(=O)Nc1cc(Nc2nccc(-c3cn(C)c4ccccc34)n2)c(OC)cc1N(C)CCN(C)C | PC-9 | cell growth or viability, ATP luminescence | 72 h | 8.37
O=C1NC(=NCc2cccs2)S/C1=C\c1ccc2ncccc2c1 | EKVX | cell growth or viability | – | < 5.00
Cc1cnc(NC2CCOCC2)nc1-n1cnc(C(=O)NC(CN)c2cc(F)cc(Cl)c2)c1 (centres unmarked) | JVM13 | cell growth or viability, MTS | – | 5.57
CCc1ccc(N2NC(=O)/C(=C/c3ccc(-c4ccc(S(=O)(=O)Nc5nccs5)cc4)o3)C2=O)cc1 | MEF | cell growth or viability, MTT | 72 h | 4.30
COCCCOC(=O)[C@]1(C)CC[C@]2(C)CC[C@]3(C)C4=CC=C5C(=CC(=O)C(O)=C5C)[C@]4(C)CC[C@@]3(C)[C@@H]2C1 | AGS | cell growth or viability, MTT | 48 h | 6.41
Cc1ncn2c(=O)n(C)nnc12 | U-87 MG | cell growth or viability, resazurin | 7 days | 5.52
Cn1nnc2c(C(N)=O)ncn2c1=O | IMR-32 | cell growth or viability | – | 4.09
CC1=C(O)C(=O)C=C2C1=CC=C1[C@@]2(C)CC[C@@]2(C)[C@@H]3C[C@](C)(C(=O)OCCCBr)CC[C@]3(C)CC[C@]12C | AGS | cell growth or viability, MTT | 48 h | 6.44
COc1ccc(/C=C/C(=O)c2cc(Br)ccc(=O)c2O)cc1 | MEF | cell growth or viability, MTT | 72 h | 5.22
CC(C)[C@H](N)c1nc2cc(-c3ccncc3F)sc2c(=O)[nH]1 | SHP77 | cell growth or viability, MTT | – | 6.12
C#CCSc1nc(Sc2nnnn2-c2ccccc2)c2nnn(Cc3ccc(OC)cc3)c2n1 | Raji | cell growth or viability, MTS | 6 days | 5.48
CC1=C(O)C(=O)C=C2C1=CC=C1[C@@]2(C)CC[C@@]2(C)[C@@H]3C[C@](C)(C(=O)OCCCOc4ccccc4)CC[C@]3(C)CC[C@]12C | AGS | cell growth or viability, MTT | 48 h | 5.87
O=C(c1cc(Cc2n[nH]c(=O)c3ccccc23)ccc1F)N1CCN(C(=O)C2CC2)CC1 | SK-OV-3 | colony formation | – | 5.58
CC1=C(O)C(=O)C=C2C1=CC=C1[C@@]2(C)CC[C@@]2(C)[C@@H]3C[C@](C)(C(=O)OCCO)CC[C@]3(C)CC[C@]12C | AGS | cell growth or viability, MTT | 48 h | 6.33
CCN1CCN(c2ccc(Nc3cc(N(C)C(=O)Nc4c(Cl)c(OC)cc(OC)c4Cl)ncn3)cc2)CC1 | JMSU-1 | cell growth or viability, ATP luminescence | 96 h | 7.59
